From article PMC6345172 (Cancer letters, 2018)

How the values were obtained:
AGS cells = assay: MTT cell proliferation assay, AGS; format: cell-based; conditions: Homo sapiens, 72 h, read-out: IC50 on AGS cells
Outline: (§1)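 Cells seeded overnight in 96-well plates, then exposed to a range of test compound concentrations for 72 h. MTT added for 2 h, medium removed, formazan dissolved in DMSO, and OD570 read. Viability normalized to untreated cells from the same experiment. IC50 calculated from concentration–response data. MTT run in triplicate; means ± SEM of three experiments.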

MKN45 cells = assay: MTT cell proliferation assay, MKN45; format: cell-based; conditions: Homo sapiens, MKN-45, 72 h, read-out: IC50 on MKN45 cells
Outline: as §1

IC50 (AGS cells): 27.8 ± 1.1 µM | IC50 (MKN45 cells): 13.7 ± 0.8 µM
Compound: COc1ccc(CCCOC(Cn2ccnc2)c2ccc(OC)cc2)cc1 (centres unmarked) [SKF96365]
